From ChEMBL document CHEMBL2331385, “Evaluation of adamantane hydroxamates as botulinum neurotoxin inhibitors: synthesis, crystallography, modeling, kinetic and cellular based studies” (Bioorg Med Chem, 2013) come the findings set out here.

Activity calls are given as the source filed them. No cut-off for these calls is given here. A value given as a limit tells only on which side of the number the result lay.

For data set [1], the target named is T1, Botulinum neurotoxin type A (Clostridium botulinum, UniProt P0DPI0). The experiment in a line: Inhibition of Clostridium botulinum BoNT/A Hall A hyper protease light chain (1-425aa) using SNAPtide as substrate by FRET assay. The method in brief:
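Recombinant BoNT/A light chain (residues 1-425) cleaving the FRET peptide SNAPtide at 5 μM, with 0.01 % Triton X-100. Inhibitor concentration varied; IC50 taken from fluorescence signal.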

Data set [2] deals with T1, Botulinum neurotoxin type A. Put plainly: Competitive inhibition of Clostridium botulinum BoNT/A Hall A hyper protease light chain (1-425aa) using SNAP-66mer (141-206aa) as substrate by FRET assay.
The nature of data set [3]: Cytotoxicity against stem cell-derived neurons (unknown origin) at 500 uM after 22 hrs. The method in brief:
(§1)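 Primary rat spinal cord cells or stem cell-derived neurons exposed to compound. Cytotoxicity judged from low overall protein signal on Western blot.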

Data set [4] in a line: Cytotoxicity against rat spinal cord cells at 500 uM after 22 hrs. The data set is classed as cell-based. In outline: as §1
Data set [5] is described as follows: Cytotoxicity against rat spinal cord cells at 20 uM after 22 hrs. Type of data set: cell-based. The method in brief:
as §1

The target of data set [6] is Botulinum neurotoxin type A (Clostridium botulinum) (UniProt P0DPI0). Put plainly: Inhibition of Clostridium botulinum BoNT/A protease light chain in stem cell-derived neurons (unknown origin) assessed as inhibition of SNAP-25 cleavage at 0.5 to 50 uM after 22 hrs by Western blot analysis. Background: A western blot detects proteins with antibodies after separation by electrophoresis.

Data set [7] in a line: Cytotoxicity against stem cell-derived neurons (unknown origin) at 20 uM after 22 hrs. The method in brief: as §1
Data set [8] has as its target Botulinum neurotoxin type A (Clostridium botulinum) (UniProt P0DPI0). The experiment in a line: Inhibition of Clostridium botulinum BoNT/A protease light chain in rat spinal cord cells assessed as inhibition of SNAP-25 cleavage at 0.5 to 50 uM after 22 hrs by Western blot analysis. Type of data set: cell-based.
Data set [9] is described as follows: Cytotoxicity against rat spinal cord cells at 50 uM after 22 hrs. Type of data set: cell-based. The method in brief: as §1

Chain of Botulinum neurotoxin type A (Clostridium botulinum) (P0DPI0 2-448 limits assumed): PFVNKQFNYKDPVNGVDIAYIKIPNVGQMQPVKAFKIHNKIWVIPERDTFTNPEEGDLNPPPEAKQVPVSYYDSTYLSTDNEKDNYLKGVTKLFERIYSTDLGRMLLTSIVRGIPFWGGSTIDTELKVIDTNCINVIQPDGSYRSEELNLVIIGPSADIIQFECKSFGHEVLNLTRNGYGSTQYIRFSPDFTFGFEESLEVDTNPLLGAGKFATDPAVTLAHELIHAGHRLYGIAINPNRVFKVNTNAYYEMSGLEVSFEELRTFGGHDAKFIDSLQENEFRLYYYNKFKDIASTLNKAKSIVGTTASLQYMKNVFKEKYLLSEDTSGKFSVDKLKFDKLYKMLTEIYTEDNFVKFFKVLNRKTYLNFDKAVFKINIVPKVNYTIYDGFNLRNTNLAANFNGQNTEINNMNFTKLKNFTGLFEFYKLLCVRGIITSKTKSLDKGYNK
T1 sequence (P0DPI0 2-448 limits assumed): as above

For orientation: IC50 means the concentration needed to halve the response being measured. Lower therefore signals greater potency in that assay. What is called Ki is a dissociation constant, usually derived from enzyme kinetics or from competition with a known ligand. Low values mean higher affinity, high ones lower affinity. Turning to `O=C(CC12CC3CC(CC(C3)C1)C2)NO`, the midpoint of inhibition in data set [1], the IC50, lay at 1000 nM. The affinity in data set [2], expressed as Ki, was 460 nM.

For `COc1ccc(C23CC4CC(CC(CC(=O)NO)(C4)C2)C3)cc1`, the Activity entry in data set [3] is “Non-toxic”; in data set [4] it was “Toxic”; in data set [5], “Toxic”; in data set [7] it was “Toxic”. Also, the result in [6] and in data set [8] was inactive. Half-maximal inhibition in [1] (IC50) was put at 250 nM. The affinity in [2] corresponds to a Ki of 130 nM.

Molecule `O=C(CC12CC3CC(CC(Br)(C3)C1)C2)NO` returned an IC50 in data set [1] of 1400 nM.

Molecule `CC(=O)OC12CC3CC(CC(CC(=O)NO)(C3)C1)C2` registered an IC50 in data set [1] of 24000 nM.

In the case of `O=C(CC12CC3CC(C1)CC(c1ccc(Br)cc1)(C3)C2)NO`, the Activity entry in data set [3] was “Non-toxic”; in [4] it was “Toxic”; in data set [5], “Toxic”; in [9], “Toxic”; in data set [7] it was “Toxic”. For the same molecule, the result in [6] and in data set [8] was inactive. The molecule further gave an IC50 in data set [1] of 40 nM. Affinity in [2] was put at a Ki of 27 nM.

On to `O=C(CC12CC3CC(C1)CC(c1ccccc1)(C3)C2)NO`, for which the concentration for half-maximal inhibition (IC50) in [1] was 500 nM. The same molecule yielded a Ki in data set [2] of 750 nM.

In data set [1], `O=C(CC12CC3CC(C1)CC(c1ccc(-c4ccccc4)cc1)(C3)C2)NO` had an IC50 of 200 nM.

In data set [1], `O=C(CC12CC3CC(CC(CO)(C3)C1)C2)NO` showed a 50% inhibitory concentration (IC50) of 3400 nM.

Regarding `O=C(CC12CC3CC(CC(O)(C3)C1)C2)NO`, inhibition in data set [1] was half-maximal at 23000 nM (IC50). Compared with the last molecule, the IC50 is about 6.8-fold higher.

In data set [1], `O=C(CC12CC3CC(C1)CC(c1ccc(Cl)cc1)(C3)C2)NO` registered an IC50 of 30 nM. Moreover, the Ki in data set [2] came out at 27 nM.

As for `O=C(CC12CC3CC(C1)CC(c1ccc([N+](=O)[O-])cc1)(C3)C2)NO`, the Activity result in [3] was “Non-toxic”; in [4] it was “Toxic”; in [5], “Toxic”; in data set [7], “Toxic”. For the same molecule, the result in [6] and in data set [8] was inactive. Further, inhibition in [1] was half-maximal at 500 nM (IC50).

In turn, `O=C(CC12CC3CC(C1)CC(C(=O)O)(C3)C2)NO` came in with a concentration for half-maximal inhibition (IC50) in data set [1] greater than 500000 nM.

In turn, `Cc1ccc(C23CC4CC(CC(CC(=O)NO)(C4)C2)C3)cc1` gave an IC50 in [1] of 250 nM.

In the case of `COC12CC3CC(CC(CC(=O)NO)(C3)C1)C2`, in [1], half-maximal inhibition (IC50) was put at 5700 nM.

For `O=C(CC12CC3CC(C1)CC(c1ccc4ccccc4c1)(C3)C2)NO`, in data set [1], the IC50 was 300 nM.

With `O=C(CC12CC3CC(CC(Cl)(C3)C1)C2)NO`, in data set [1], half-maximal inhibition (IC50) required 1400 nM. Compared with the last molecule, the IC50 is about 4.7-fold higher.

With `NCCCCCCCNC(=O)c1cc(CCC(=O)NO)c(CCC(O)(c2ccccc2)c2ccccc2)n1Cc1ccccc1`, the affinity in [2], expressed as Ki, was 760 nM.

In turn, `O=C(CC12CC3CC(C1)CC(c1ccc([N+](=O)[O-])cc1[N+](=O)[O-])(C3)C2)NO` registered a concentration for half-maximal inhibition (IC50) in data set [1] of 400 nM.

Consider `O=C(C[C@@H](CCO)c1ccc(Cl)cc1Cl)NO`, for which, in [2], the Ki stood at 160 nM.

The molecule `O=C(CC12CC3CC(C1)CC(c1ccc4c(c1)CCCC4)(C3)C2)NO` had a half-maximal inhibitory concentration (IC50) in data set [1] of 1000 nM.

`O=C(CC12CC3CC(CC(F)(C3)C1)C2)NO` gave an IC50 in [1] of 3100 nM.
